Data on 5 compounds can be found in ChEMBL document CHEMBL1130100, “Stabilized analogs of thymopentin. 3. Evaluation of ketomethylene pseudopeptides for antiarthritic properties” (1997).

“And” between values parts separate entries of the source, which are not always exact repeats. Equal entries are not always repeated.

Holding throughout (format): functional
Assay [1] has as its system Mus musculus. The experiment in a line: On set and incidence of arthritis in the Mouse Type II collagen model following 0.5 mg/kg on day 30. The gist of the method: (§1)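 DBA/1 Lac mice sensitized with bovine type II collagen (100 μg) in Freund's complete adjuvant, ip boost (100 μg) on day 21. Freshly dissolved compound in sterile saline was given iv every second day, day 19 through day 40, groups of 12. A mouse was scored arthritic if erythema or edema was present on any digit, paw or appendage. Incidence reported as number positive of 12.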

The subject of assay [2] is Mus musculus. Put plainly: On set and incidence of arthritis in the Mouse Type II collagen model at 0.5 dose mg/kg on day 37,expressed as number of mice treated out of 12 tested. The gist of the method:
as §1

Assay [3] deals with Mus musculus. The experiment in a line: On set and incidence of arthritis in the Mouse Type II collagen model at 0.5 dose mg/kg on day 40, expressed as number of mice treated out of 12 tested. The gist of the method:
as §1

The subject of assay [4] is Mus musculus. Put plainly: On set and incidence of arthritis in the Mouse Type II collagen model at 0.5 dose mg/kg on day 44, expressed as number of mice treated out of 12 tested. The gist of the method: as §1
Assay [5] concerns Mus musculus. The experiment in a line: Extent of paw swelling after treatment with thymopentin-5 (TP-5) compound in the Mouse Type II collagen arthritis at 1 mg/kg on day 30. The gist of the method:
(§2)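 DBA/1 Lac mice immunized with bovine type II collagen (100 μg) in Freund's complete adjuvant at four to six back sites, then boosted ip (100 μg) on day 21. Dosing was iv in sterile saline every second day from day 19 through day 40, 12 mice per dose. Each hind paw was measured by caliper. Result given as % of untreated swelling after subtracting age-matched normal paw.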

Assay [6] relates to Rattus norvegicus. The experiment in a line: extent of paw swelling following treatment with the compound in the rat adjuvant arthritis model observed on day 12 at 0.050 mg/kg dose. The settings on record: dose 0.05 mg/kg. The gist of the method: (§3)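 Rat adjuvant arthritis with iv dosing every second day, starting 2 days before the adjuvant/antigen challenge. Initial doses ranged 0.05 to 0.50 mg/kg, eight rats per dose. Each hind paw was measured by caliper. Swelling minus age-matched normal paw, expressed as % of untreated animals.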

For assay [7], the system named is Rattus norvegicus. Put plainly: extent of paw swelling following treatment with the compound in the rat adjuvant arthritis model observed on day 16 at 0.050 mg/kg dose. The settings on record: dose 0.05 mg/kg. The gist of the method:
as §3

Assay [8] deals with Rattus norvegicus. The experiment in a line: extent of paw swelling following treatment with the compound in the rat adjuvant arthritis model observed on day 19 at 0.050 mg/kg dose. The settings on record: dose 0.05 mg/kg. The gist of the method: as §3
In assay [9] the test system is Mus musculus. The experiment in a line: On set and incidence of arthritis in the Mouse Type II collagen model at 0.5 dose mg/kg on day 37, expressed as ratio of number treated to that of control. The gist of the method: as §1
In assay [10] the test system is Mus musculus. Put plainly: On set and incidence of arthritis in the Mouse Type II collagen model at 0.5 dose mg/kg on day 40, expressed as ratio of number treated to that of control. The gist of the method: as §1
In assay [11] the test system is Mus musculus. The experiment in a line: On set and incidence of arthritis in the Mouse Type II collagen model at 0.5 dose mg/kg on day 44, expressed as ratio of number treated to that of control. The gist of the method:
as §1

The test system of assay [12] is Rattus norvegicus. Put plainly: extent of paw swelling following treatment with the compound in the rat adjuvant arthritis model observed on day 12 at 0.05 mg/kg dose. The gist of the method: as §3
Assay [13] has as its system Rattus norvegicus. The experiment in a line: extent of paw swelling following treatment with the compound in the rat adjuvant arthritis model observed on day 16 at 0.05 mg/kg dose. The gist of the method: as §3
In assay [14] the test system is Rattus norvegicus. Put plainly: extent of paw swelling following treatment with the compound in the rat adjuvant arthritis model observed on day 19 at 0.05 mg/kg dose. The gist of the method: as §3
The subject of assay [15] is Mus musculus. Put plainly: Extent of paw swelling after treatment with thymopentin-5 (TP-5) compound in the Mouse Type II collagen arthritis at a dosage of 0.03 mg/kg on day 30. The gist of the method: as §2
In assay [16] the test system is Rattus norvegicus. Put plainly: extent of paw swelling following treatment with the compound in the rat adjuvant arthritis model observed on day 12 at 0.50 mg/kg dose. The settings on record: dose 0.5 mg/kg. The gist of the method: as §3
For assay [17], the system named is Rattus norvegicus. Put plainly: extent of paw swelling following treatment with the compound in the rat adjuvant arthritis model observed on day 19 at 0.50 mg/kg dose. The settings on record: dose 0.5 mg/kg. The gist of the method:
as §3

Assay [18] concerns Rattus norvegicus. Put plainly: extent of paw swelling following treatment with the compound in the rat adjuvant arthritis model observed on day 16 at 0.50 mg/kg dose. The conditions noted are these: dose 0.5 mg/kg. The gist of the method:
as §3

For assay [19], the system named is Mus musculus. The experiment in a line: 60 Extent of paw swelling after treatment with thymopentin-5 (TP-5) compound in the Mouse Type II collagen arthritis at a dosage of 1.0 mg/kg on day 30. The gist of the method:
as §2

The test system of assay [20] is Mus musculus. Put plainly: (§4) Extent of paw swelling after treatment with thymopentin-5 (TP-5) compound in the Mouse Type II collagen arthritis at a dosage of 1.0 mg/kg on day 44. The gist of the method:
as §2

In assay [21] the test system is Mus musculus. Described as §4. The gist of the method:
as §2
This is another data set of the same source.

For the compound `CCCCC(NC(=O)[C@H](CCCN=C(N)N)NC(C)=O)C(=O)N[C@@H](CC(=O)O)C(=O)NC(C(=O)C[C@@H](Cc1ccccc1)C(=O)O)C(C)C` (stereo partly drawn), the No. of mice in assay [1] was 8; in [2], 11; in assay [3], 11; in assay [4] it was 12. Also, the Paw swelling in assay [5] came to 100%; in assay [6], 0%; in [7] it was 100%; in assay [8], 100%.

Turning to `CCCC[C@@H](C(=O)N[C@@H](CC(=O)O)C(=O)N[C@H](C(=O)C[C@H](C(=O)O)C(C)C)C(C)C)N(C)C(=O)[C@@H](N)CCCN=C(N)N` (stereo in doubt; 1m-B), the No. of mice in assay [1] (0.5 mg/kg) was 8; in assay [9] it was 11; in assay [10], 11; in [11] it was 12. The Paw swelling in assay [5] (1 mg/kg) was found to be 100%; in assay [12], 0%; in assay [13], 100%; in assay [14], 100%.

On to `CC(C)[C@H](CC(=O)[C@H](CC(=O)O)NC(=O)[C@H](CCCCN)NC(=O)[C@@H](N)CCCN=C(N)N)C(=O)N[C@@H](Cc1ccccc1)C(=O)O` (stereo in doubt; 3a-A), for which the No. of mice in assay [1] is given as 5; in assay [9], 8; in assay [11], 9. In addition, the Paw swelling is 30% and 70% and 73% in [15]; 0% in assay [16]; 39% in assay [17]; 100% in assay [18].

Take `CCCC[C@@H](C(=O)N[C@@H](CC(=O)O)C(=O)N[C@H](C(=O)C[C@H](C(=O)O)C(C)C)C(C)C)N(C)C(=O)[C@@H](N)CCCN=C(N)N` (stereo in doubt; 1m-A): the No. of mice in assay [1] (0.5 mg/kg) was 3; in assay [9], 6; in assay [10] it was 7; in assay [11] it was 7. Further, the Paw swelling in assay [19] was 60%; in assay [5] (1 mg/kg), 73% and 58%; in assay [6] it was 0%; in [7], 80%; in assay [8], 45%.

`CCCCC(CC(=O)[C@@H](N)CCCN=C(N)N)C(=O)N[C@@H](CC(=O)O)C(=O)NC(C(=O)C[C@H](C(=O)O)C(C)C)C(C)C` (stereo in doubt; 1h-A): the No. of mice is 7 in assay [1] (0.5 mg/kg), 10 in [9], 10 in assay [10] and 10 in assay [11]. For the same compound, the Paw swelling is 63% in assay [20]; 95% and 75% and 63% in assay [21].
